This note sets out measurements from ChEMBL document CHEMBL1121634, “Heat-induced formation of alpha,beta-unsaturated nucleoside dialdehydes and their activity with adenosine deaminase” (J Med Chem, 1980).

The target in assay [1] is T1, Adenosine deaminase (Bos taurus, UniProt P56658).
T1 sequence (P56658 whole entry): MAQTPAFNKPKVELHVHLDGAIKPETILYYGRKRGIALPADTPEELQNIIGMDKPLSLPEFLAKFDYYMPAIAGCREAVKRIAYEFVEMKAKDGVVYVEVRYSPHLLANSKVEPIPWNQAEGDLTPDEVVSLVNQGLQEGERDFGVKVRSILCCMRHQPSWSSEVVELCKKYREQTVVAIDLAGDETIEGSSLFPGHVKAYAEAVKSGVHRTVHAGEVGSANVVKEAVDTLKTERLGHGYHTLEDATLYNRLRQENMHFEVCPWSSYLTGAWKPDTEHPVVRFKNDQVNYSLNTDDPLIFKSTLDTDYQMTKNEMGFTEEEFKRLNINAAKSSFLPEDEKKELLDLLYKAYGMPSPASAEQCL
Put plainly: Inhibitory constant against adenosine deaminase in 0.05 M sodium phosphate buffer at pH 7.0, was determined before heating.

Assay [2] has as its target T1, Adenosine deaminase. The experiment in a line: Inhibitor constant against adenosine deaminase in 0.05 M sodium phosphate buffer at pH 7.0, was determined after heating to 100 degrees celsius. The procedure, abridged:
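Dialdehyde pre-heated as an aqueous phosphate-buffer solution at 100 °C (about 1 h). Adenosine deaminase (0.25 unit) added to buffered adenosine (30–70 μM) plus dialdehyde (3-190 μM) in 0.05 M sodium phosphate, pH 7.0, 25 °C. Absorbance change at 265 nm followed. At least five substrate and two inhibitor levels used. Ki from Lineweaver–Burk plots, least-squares lines.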

Assay [3] addresses T1, Adenosine deaminase. Put plainly: Inhibitory constant against adenosine deaminase in 0.05 M sodium phosphate buffer at pH 7.0 was determined before heating.
In assay [4] the target is T1, Adenosine deaminase. Put plainly: Inhibitor constant against adenosine deaminase in 0.05 M sodium phosphate buffer at pH 7.0 was determined after heating to 100 degrees celsius. A digest of the protocol:
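Dialdehyde heated at 100 °C in aqueous phosphate buffer before testing. Adenosine deaminase (0.25 unit) added to buffered adenosine (30–70 μM, at least five levels) with dialdehyde (3–190 μM, two levels). Rate of absorbance change at 265 nm followed at 25 °C, 0.05 M sodium phosphate, pH 7.0. Ki from Lineweaver–Burk plots fitted by Wilkinson least squares.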

By Ki is commonly meant a measure of affinity in units of concentration, obtained from inhibition or displacement. Higher therefore signals lower affinity. For the compound `Nc1ncnc2c1ncn2[C@@H](C=O)O[C@@H](C=O)CO`, the inhibitory constant (Ki) on Adenosine deaminase [1] stood at 520 µM; on Adenosine deaminase [2] it was 5 µM.
In turn, `C=C(C=O)OC(C=O)n1cnc2c(N)ncnc21` (centres undefined) showed a Ki at Adenosine deaminase [3] of 4 µM.
Consider `Nc1ncnc2c1ncn2[C@H](C=O)O[C@@H](C=O)CO`, for which the Ki on Adenosine deaminase [1] turned out to be 310 µM; at Adenosine deaminase [4], 8 µM.
As for `Nc1ncnc2c1ncn2[C@@H](C=O)OCC=O`, the inhibition constant (Ki) at Adenosine deaminase [3] stood at 46 µM; on Adenosine deaminase [4], 30 µM.
For `Nc1ncnc2c1ncn2[C@H](C=O)OCC=O` the same measures were 780 µM and 800 µM.
As to `CC(O)[C@H](C=O)OC(C=O)n1cnc2c(N)ncnc21` (single isomer, unassigned), the Ki on Adenosine deaminase [4] amounted to 21 µM.
Same read-out and setting: for `CC(O)[C@@H](C=O)OC(C=O)n1cnc2c(N)ncnc21` (single isomer, unassigned; 7) the value was 24 µM.
For `CC(O)[C@@H](C=O)OC(C=O)n1cnc2c(N)ncnc21` (single isomer, unassigned; 10), the Ki at Adenosine deaminase [3] was found to be 150 µM; on Adenosine deaminase [4], 20 µM.
Take `C[C@@H](C=O)O[C@@H](C=O)n1cnc2c(N)ncnc21` (stereo in doubt; 4): the inhibition constant Ki worked out at 28 µM at Adenosine deaminase [3] and 30 µM at Adenosine deaminase [4].
As to `CC(O)[C@H](C=O)O[C@@H](C=O)n1cnc2c(N)ncnc21` (stereo in doubt; 8), on Adenosine deaminase [4], the inhibition constant (Ki) was found to be 69 µM.
On the same count and under the same terms, for `CC(O)[C@H](C=O)O[C@@H](C=O)n1cnc2c(N)ncnc21` (stereo in doubt; 9) the value was 38 µM.
Consider `C[C@@H](C=O)O[C@@H](C=O)n1cnc2c(N)ncnc21` (stereo in doubt; 13), for which the Ki on Adenosine deaminase [3] was 160 µM; at Adenosine deaminase [4] it was 100 µM.
